Read-outs that look alike come from different tables or passages of the source.
What was measured:
[1] = system: breast cancer cells MCF-7; test: MTT antiproliferative assay, MCF-7 under normoxia and hypoxia; assay type: cell-based, human; conditions: for IC50: Homo sapiens; for HCR, hypoxic cytotoxicity ratio: IC50(N)/IC50(H): MCF-7; for antiproliferative activity, in words: MCF-7, Table 3
How it was run: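 MTT assay on MCF-7 cells grown in high-glucose DMEM with 10% FBS, penicillin and streptomycin at 37 °C and 5% CO2. Cells were seeded at 40 000 per well, and test compound (10 mM DMSO stock) was added after 24 h; controls got solvent. Cells were kept under normoxia (21% O2) or hypoxia (1% O2). IC50 is mean ± S.D. of 3 experiments; HCR = IC50(N)/IC50(H).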

LN229 = test: Antiproliferative assay, LN229; assay type: cell-based; conditions: Homo sapiens, LN-229, read-out: IC50 LN229
HCT-116 = test: Antiproliferative assay, HCT-116; assay type: cell-based; conditions: Homo sapiens, HCT-116, read-out: IC50 HCT-116
K562 = test: Antiproliferative assay, K562; assay type: cell-based; conditions: Homo sapiens, K562, read-out: IC50 K562
hCA II = hCA II (Homo sapiens, UniProt P00918); test: Stopped flow CO2 hydrase assay, hCA II; assay type: biochemical
hCA IX = hCA IX (Homo sapiens, UniProt Q16790); test: biochemical; assay type: biochemical
hCA I = hCA I (Homo sapiens, UniProt P00915); test: Stopped flow CO2 hydrase assay, hCA I; assay type: biochemical
hCA I, sequence (P00915 whole entry): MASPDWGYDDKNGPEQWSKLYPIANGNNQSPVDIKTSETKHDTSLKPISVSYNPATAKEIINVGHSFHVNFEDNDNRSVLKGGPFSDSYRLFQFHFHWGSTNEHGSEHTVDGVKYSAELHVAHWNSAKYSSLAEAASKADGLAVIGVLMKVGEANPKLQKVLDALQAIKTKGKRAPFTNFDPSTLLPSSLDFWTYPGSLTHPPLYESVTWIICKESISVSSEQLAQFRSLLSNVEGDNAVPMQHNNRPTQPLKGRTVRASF

DND-41 = test: Antiproliferative assay, DND-41; assay type: cell-based; conditions: Homo sapiens, DND41, read-out: IC50 DND-41
Capan-1 = test: Antiproliferative assay, Capan-1; assay type: cell-based; conditions: Homo sapiens, CAPAN-1, read-out: IC50 Capan-1
Z138 = test: Antiproliferative assay, Z138; assay type: cell-based; conditions: Homo sapiens, Z-138, read-out: IC50 Z138
hCA XII = hCA XII (Homo sapiens, UniProt O43570); test: Stopped flow CO2 hydrase assay, hCA XII; assay type: biochemical
hCA XII, sequence (O43570 25-354): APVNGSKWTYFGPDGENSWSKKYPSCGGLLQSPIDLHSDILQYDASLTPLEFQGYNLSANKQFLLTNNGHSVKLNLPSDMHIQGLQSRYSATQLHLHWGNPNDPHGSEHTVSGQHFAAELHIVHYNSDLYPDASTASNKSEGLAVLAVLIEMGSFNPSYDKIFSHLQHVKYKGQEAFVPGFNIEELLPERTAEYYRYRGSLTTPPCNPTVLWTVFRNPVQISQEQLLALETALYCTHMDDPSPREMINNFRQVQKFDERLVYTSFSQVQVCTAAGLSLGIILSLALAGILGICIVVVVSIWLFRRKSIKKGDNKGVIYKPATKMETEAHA

NCI-H1975 = test: Antiproliferative assay, NCI-H1975; assay type: cell-based; conditions: Homo sapiens, NCI-H1975, read-out: IC50 NCI-H1975
HL-60 = test: Antiproliferative assay, HL-60; assay type: cell-based; conditions: Homo sapiens, HL-60, read-out: IC50 HL-60
[2] = system: panel of tumor cell lines; test: Antiproliferative activity over the panel of tumor cell lines; assay type: cell-based, human; conditions: for IC50: Homo sapiens
[3] = system: CA IX and cleaved PARP expression in A431 cells; test: Immunoblotting of CA IX and cleaved PARP in A431 cells under hypoxia; assay type: cell-based; conditions: 24 h
How it was run: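 A431 cells grew 24 h, then received test compound or tirapazamine reference (30 μM) in fresh medium and were held 24 h in hypoxia; the control stayed in normoxia. Lysis buffer: Tris-HCl pH 7.5, Igepal, NaCl, EDTA, DTT, PMSF, orthovanadate, protease inhibitors. Protein was measured by Bradford. Blots: 10% reducing SDS-PAGE, nitrocellulose, milk/TBS-Tween block, primary antibodies overnight at 4 °C, GAPDH loading control, HRP anti-rabbit, ECL.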

A431 skin cancer cells = test: MTT assay, A431 cells in normoxia and hypoxia; assay type: cell-based; conditions: for IC50: Homo sapiens, A-431, 72 h
How it was run: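 A431 cells were cultured in high-glucose DMEM with 10% FBS and penicillin/streptomycin at 37 °C and 5% CO2, then seeded at 35 000 per well. After 24 h, test compound from a 10 mM DMSO stock was added, with solvent-only controls. Incubation lasted 72 h under normoxia or hypoxia (1% O2). Viability was read by MTT, with IC50 from the concentration-response curve.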

[4] = read-out: IC50 range over the tested tumor cell lines

| IC50 ([1]; MCF7, read-out: IC50 H) [µM] | IC50 ([1]; MCF7, read-out: IC50 N) [µM] | IC50 (HCT-116) [µM] | IC50 (K562) [µM] | Ki (hCA II) [µM] | Ki (hCA IX) [µM] | Ki (hCA I) [µM] | Ki (hCA XII) [µM] | IC50 (NCI-H1975) [µM] | IC50 (HL-60) [µM] | SMILES | HCR, hypoxic cytotoxicity ratio: IC50(N)/IC50(H) [1] | IC50 (LN229) [µM] | IC50 (DND-41) [µM] | IC50 (Capan-1) [µM] | IC50 (Z138) [µM] | also measured |
| --- | --- | --- | --- | --- | --- | --- | --- | --- | --- | --- | --- | --- | --- | --- | --- | --- |
| 4.5 ± 1.1 | 24.2 ± 3.3 |  |  |  |  |  |  |  |  | Nc1n[n+]([O-])c2ccccc2[n+]1[O-] [TPZ, Tirapazamine, reference compound] | 5.4 |  |  |  |  |  |
| 0.4 ± 0.03 | 0.3 ± 0.03 |  |  |  |  |  |  |  |  | COc1cccc2c1C(=O)c1c(O)c3c(c(O)c1C2=O)C[C@@](O)(C(=O)CO)C[C@@H]3O[C@H]1C[C@H](N)[C@H](O)[C@H](C)O1 [DOXO, doxorubicin, reference compound] | 0.7 |  |  |  |  |  |
| 0.9 ± 0.06 | 4 ± 0.6 | > 100 | 52.6 ± 2.1 | 0.0054 ± 0.0003 | 0.257 ± 0.014 | 0.0424 ± 0.0019 | 0.252 ± 0.014 | 47.4 ± 2.3 | 52.7 ± 2.6 | CCOC(=O)c1c(-c2ccccc2)[n+]([O-])c2cc(S(N)(=O)=O)ccc2[n+]1[O-] [Compound 7e, 2-(Ethoxycarbonyl)-3-phenyl-6-sulfamoylquinoxaline 1,4-dioxide] | 4.7 | 87 ± 4.3 | 28.2 ± 1.4 | 6 ± 0.3 | 15.3 ± 0.8 |  |
| 0.8 ± 0.05 | 1.1 ± 0.1 | 1.3 ± 0.08 | 1.9 ± 0.2 | 0.0048 ± 0.0003 | > 10 | 0.0515 ± 0.0032 | 0.143 ± 0.011 | 1.9 ± 0.1 | 1.8 ± 0.1 | NS(=O)(=O)c1ccc2c(c1)[n+]([O-])c(C(F)(F)F)c(C(=O)c1ccccc1)[n+]2[O-] [Compound 7h, 2-Benzoyl-6-sulfamoyl-3-(trifluoromethyl)quinoxaline 1,4-dioxide] | 1.4 | 1.4 ± 0.03 | 2.1 ± 0.2 | 1.4 ± 0.07 | 1.9 ± 0.1 | IC50 [2, 4]: 1.3 to 2.1 µM; IC50 ([2]; read-out: IC50 range, all cell lines): 1.1 to 2.1 µM; higher activity compared to other analogs ([2]; against most tumor cells): 1.5–20 times |
| 0.9 ± 0.3 | 3.5 ± 0.2 | 47.9 ± 2.3 | 10.8 ± 0.5 | 0.0027 ± 0.0002 | 2.4 ± 0.096 | 0.0491 ± 0.003 | 0.089 ± 0.007 | 19.9 ± 0.9 | 2.3 ± 0.1 | N#Cc1c(-c2ccccc2)[n+]([O-])c2cc(S(N)(=O)=O)ccc2[n+]1[O-] [Compound 7a, 3-Phenyl-6-sulfamoylquinoxaline-2-carbonitrile 1,4-dioxide] | 3.9 | 38.8 ± 1.9 | 0.8 ± 0.05 | 7.5 ± 0.4 | 8.7 ± 0.4 |  |
| 1.3 ± 0.3 | 4.8 ± 0.2 |  |  | 0.0044 ± 0.0001 | > 10 | 0.0607 ± 0.0026 | 0.111 ± 0.0097 |  |  | N#Cc1c(-c2ccccc2)[n+]([O-])c2ccc(S(N)(=O)=O)cc2[n+]1[O-] [Compound 8a, 3-Phenyl-7-sulfamoylquinoxaline-2-carbonitrile 1,4-dioxide] | 3.7 |  |  |  |  |  |
|  |  | 2.3 ± 0.1 | 1.2 ± 0.06 |  |  |  |  | 1.1 ± 0.1 | 0.7 ± 0.04 | COc1cc([C@@H]2c3cc4c(cc3[C@@H](O[C@@H]3O[C@@H]5CO[C@@H](C)O[C@H]5[C@H](O)[C@H]3O)[C@H]3COC(=O)[C@H]23)OCO4)cc(OC)c1O [Etoposide, etoposide, reference compound] |  | 1.7 ± 0.1 | 0.29 ± 0.01 | 0.13 ± 0.01 | 0.3 ± 0.02 | IC50 [2, 4]: 0.13 to 2.3 µM |
| > 25 | > 25 | > 100 | > 100 |  |  |  |  | > 100 | 72.4 ± 3.6 | N#Cc1c(-c2cccs2)[n+]([O-])c2cc(S(N)(=O)=O)ccc2[n+]1[O-] [Compound 7d, 6-Sulfamoyl-3-(thiophen-2-yl)quinoxaline-2-carbonitrile 1,4-dioxide] |  | 98.8 ± 4.9 | 44.8 ± 2.2 | > 100 | > 100 | antiproliferative activity, in words [1]: complete loss of activity; Ki (hCA II; read-out: Ki hCA II, mean from three experiments, stopped flow CO2 hydrase assay): 0.0042 ± 0.0001 µM; activity against CA IX, in words (hCA IX): complete loss of activity; Ki (hCA IX; read-out: Ki hCA IX, mean from three experiments, stopped flow CO2 hydrase assay): > 10 µM; Ki (hCA I; read-out: Ki hCA I, mean from three experiments, stopped flow CO2 hydrase assay): 0.0417 ± 0.002 µM |
| 4.3 ± 0.3 | 10.5 ± 1.2 | 2.7 ± 0.1 | 26 ± 1.3 | 0.008 ± 0.0003 | > 10 | 0.063 ± 0.0031 | 0.0564 ± 0.004 | 33.3 ± 1.7 | 32.6 ± 1.6 | CCOC(=O)c1c(C)[n+]([O-])c2cc(S(N)(=O)=O)ccc2[n+]1[O-] [Compound 7f, 2-(Ethoxycarbonyl)-3-methyl-6-sulfamoylquinoxaline 1,4-dioxide] | 2.4 | 35.9 ± 1.8 | 10.3 ± 0.5 | 1.7 ± 0.1 | 3.3 ± 1.7 | activity against CA IX, in words (hCA IX): did not exhibit any inhibitory activity; enhancement of tumor cell growth inhibition compared to compound 7e ([2]; Table 4 cell lines): 1.4–40 times |
| 2.8 ± 0.4 | 11.7 ± 1.2 |  |  |  |  |  |  |  |  | CC(=O)c1c(C)[n+]([O-])c2ccc(S(N)(=O)=O)cc2[n+]1[O-] [Compound 8g, 2-Acetyl-3-methyl-7-sulfamoylquinoxaline 1,4-dioxide] | 4.2 |  |  |  |  |  |
| 0.8 ± 0.2 | 1.8 ± 0.2 | 34.3 ± 1.7 | 29.7 ± 1.5 | 0.0051 ± 0.0003 | 0.429 ± 0.021 | 0.0537 ± 0.0015 | 0.178 ± 0.009 | 13.9 ± 0.7 | 2 ± 0.1 | N#Cc1c(-c2ccc(Cl)cc2)[n+]([O-])c2cc(S(N)(=O)=O)ccc2[n+]1[O-] [Compound 7b, 3-(4-Chlorophenyl)-6-sulfamoylquinoxaline-2-carbonitrile 1,4-dioxide] | 2.2 | 24 ± 1.2 | 5.4 ± 0.3 | 1.8 ± 0.1 | 2.5 ± 0.2 | enhancement of cytotoxicity compared to unsubstituted analogue 7a ([2]; all tested cell lines except DND-41): 1.2 to 6.8 times |
| > 25 | > 25 | > 100 | > 100 | 0.0044 ± 0.0002 | > 10 | 0.038 ± 0.0011 | > 10 | > 100 | > 100 | N#Cc1c(-c2ccco2)[n+]([O-])c2cc(S(N)(=O)=O)ccc2[n+]1[O-] [Compound 7c, 3-(Furan-2-yl)-6-sulfamoylquinoxaline-2-carbonitrile 1,4-dioxide] |  | > 100 | > 100 | > 100 | > 100 | antiproliferative activity, in words [1]: complete loss of activity; activity against CA IX, in words (hCA IX): complete loss of activity; activity against CA XII, in words (hCA XII): inactive |
|  |  |  |  | 0.005 ± 0.0004 | > 10 | 0.0403 ± 0.0031 | 0.133 ± 0.012 |  |  | N#Cc1c(-c2ccc(Cl)cc2)[n+]([O-])c2ccc(S(N)(=O)=O)cc2[n+]1[O-] [Compound 8b, 3-(4-Chlorophenyl)-7-sulfamoylquinoxaline-2-carbonitrile 1,4-dioxide] |  |  |  |  |  |  |

| SMILES | IC50 ([1]; MCF7, read-out: IC50 H) [µM] | IC50 ([1]; MCF7, read-out: IC50 N) [µM] | IC50 (HCT-116) [µM] | IC50 (K562) [µM] | Ki (hCA II) [µM] | Ki (hCA IX) [µM] | Ki (hCA I) [µM] | Ki (hCA XII) [µM] | IC50 (NCI-H1975) [µM] | IC50 (HL-60) [µM] | HCR, hypoxic cytotoxicity ratio: IC50(N)/IC50(H) [1] | IC50 (LN229) [µM] | IC50 (DND-41) [µM] | IC50 (Capan-1) [µM] | IC50 (Z138) [µM] | also measured |
| --- | --- | --- | --- | --- | --- | --- | --- | --- | --- | --- | --- | --- | --- | --- | --- | --- |
| CC(=O)c1c(C)[n+]([O-])c2cc(S(N)(=O)=O)ccc2[n+]1[O-] [Compound 7g, 2-Acetyl-3-methyl-6-sulfamoylquinoxaline 1,4-dioxide] | 6.9 ± 0.3 | 7.1 ± 0.2 | 69.6 ± 3.5 | 94.8 ± 4.7 | 0.0074 ± 0.0002 | 0.0422 ± 0.004 | 0.0657 ± 0.0024 | 0.24 ± 0.013 | 66.1 ± 3.3 | 85.9 ± 4.3 | 1.1 | > 100 | 66.9 ± 3.3 | 38.3 ± 1.9 | 44.3 ± 2.2 | CA IX expression [3]: dose-dependent reduction in CA IX expression; cleaved PARP (marker of apoptosis) [3]: accumulation of cleaved PARP; decrease in cell survival (A431 skin cancer cells; A431, 50 μM, normoxia, 72 h): approximately 40%; IC50 (A431 skin cancer cells; read-out: IC50 A431, hypoxia): ~11 µM; IC50 (A431 skin cancer cells; read-out: IC50 A431, normoxia): > 50 µM; decrease in activity compared to 2-ethoxycarbonyl analogue 7f ([2]; Table 4 cell lines): 2–25 fold |

Source: paper PMC11265520 (RSC Advances, 2024)
